{"source": "paper PMC4929832", "about": "(Nature, 2016)", "key": {"PDK1": {"target": "PDK1 (Homo sapiens, UniProt O15530)", "assay": "kinase panel", "format": "biochemical"}, "Dopamine Transporter": {"target": "Dopamine Transporter (Homo sapiens, UniProt Q01959)", "assay": "Dopamine Transporter assay", "format": "binding"}, "GSK-3-BETA": {"target": "GSK-3-BETA (Homo sapiens, UniProt P49841)", "assay": "kinase panel", "format": "biochemical"}, "CLK2": {"target": "CLK2 (Homo sapiens, UniProt P49760)", "assay": "kinase panel", "format": "biochemical"}, "Dopamine D2 receptor": {"target": "Dopamine D2 receptor (Homo sapiens, UniProt P14416)", "assay": "Dopamine D2 receptor assay", "format": "binding"}, "MARK3": {"target": "MARK3 (Homo sapiens, UniProt P27448)", "assay": "kinase panel", "format": "biochemical"}, "CK1-GAMMA1": {"target": "CK1-GAMMA1 (Homo sapiens, UniProt Q9HCP0)", "sequence (Q9HCP0 whole entry)": "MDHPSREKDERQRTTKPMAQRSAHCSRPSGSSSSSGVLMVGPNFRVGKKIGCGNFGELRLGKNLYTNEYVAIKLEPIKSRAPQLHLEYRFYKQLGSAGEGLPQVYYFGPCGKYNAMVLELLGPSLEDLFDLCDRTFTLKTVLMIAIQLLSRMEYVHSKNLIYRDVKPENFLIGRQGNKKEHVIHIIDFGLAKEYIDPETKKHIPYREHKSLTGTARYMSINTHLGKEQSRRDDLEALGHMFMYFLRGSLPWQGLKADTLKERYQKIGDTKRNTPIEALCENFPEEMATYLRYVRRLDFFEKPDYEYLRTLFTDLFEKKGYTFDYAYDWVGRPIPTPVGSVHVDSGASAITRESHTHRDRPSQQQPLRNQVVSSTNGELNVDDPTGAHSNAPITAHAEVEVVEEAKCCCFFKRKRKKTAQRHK", "assay": "kinase panel", "format": "biochemical"}, "TSSK1": {"target": "TSSK1 (Homo sapiens, UniProt Q9BXA7)", "assay": "kinase panel", "format": "biochemical"}, "MRCK-BETA": {"target": "MRCK-BETA (Homo sapiens, UniProt Q9Y5S2)", "sequence (Q9Y5S2 whole entry)": "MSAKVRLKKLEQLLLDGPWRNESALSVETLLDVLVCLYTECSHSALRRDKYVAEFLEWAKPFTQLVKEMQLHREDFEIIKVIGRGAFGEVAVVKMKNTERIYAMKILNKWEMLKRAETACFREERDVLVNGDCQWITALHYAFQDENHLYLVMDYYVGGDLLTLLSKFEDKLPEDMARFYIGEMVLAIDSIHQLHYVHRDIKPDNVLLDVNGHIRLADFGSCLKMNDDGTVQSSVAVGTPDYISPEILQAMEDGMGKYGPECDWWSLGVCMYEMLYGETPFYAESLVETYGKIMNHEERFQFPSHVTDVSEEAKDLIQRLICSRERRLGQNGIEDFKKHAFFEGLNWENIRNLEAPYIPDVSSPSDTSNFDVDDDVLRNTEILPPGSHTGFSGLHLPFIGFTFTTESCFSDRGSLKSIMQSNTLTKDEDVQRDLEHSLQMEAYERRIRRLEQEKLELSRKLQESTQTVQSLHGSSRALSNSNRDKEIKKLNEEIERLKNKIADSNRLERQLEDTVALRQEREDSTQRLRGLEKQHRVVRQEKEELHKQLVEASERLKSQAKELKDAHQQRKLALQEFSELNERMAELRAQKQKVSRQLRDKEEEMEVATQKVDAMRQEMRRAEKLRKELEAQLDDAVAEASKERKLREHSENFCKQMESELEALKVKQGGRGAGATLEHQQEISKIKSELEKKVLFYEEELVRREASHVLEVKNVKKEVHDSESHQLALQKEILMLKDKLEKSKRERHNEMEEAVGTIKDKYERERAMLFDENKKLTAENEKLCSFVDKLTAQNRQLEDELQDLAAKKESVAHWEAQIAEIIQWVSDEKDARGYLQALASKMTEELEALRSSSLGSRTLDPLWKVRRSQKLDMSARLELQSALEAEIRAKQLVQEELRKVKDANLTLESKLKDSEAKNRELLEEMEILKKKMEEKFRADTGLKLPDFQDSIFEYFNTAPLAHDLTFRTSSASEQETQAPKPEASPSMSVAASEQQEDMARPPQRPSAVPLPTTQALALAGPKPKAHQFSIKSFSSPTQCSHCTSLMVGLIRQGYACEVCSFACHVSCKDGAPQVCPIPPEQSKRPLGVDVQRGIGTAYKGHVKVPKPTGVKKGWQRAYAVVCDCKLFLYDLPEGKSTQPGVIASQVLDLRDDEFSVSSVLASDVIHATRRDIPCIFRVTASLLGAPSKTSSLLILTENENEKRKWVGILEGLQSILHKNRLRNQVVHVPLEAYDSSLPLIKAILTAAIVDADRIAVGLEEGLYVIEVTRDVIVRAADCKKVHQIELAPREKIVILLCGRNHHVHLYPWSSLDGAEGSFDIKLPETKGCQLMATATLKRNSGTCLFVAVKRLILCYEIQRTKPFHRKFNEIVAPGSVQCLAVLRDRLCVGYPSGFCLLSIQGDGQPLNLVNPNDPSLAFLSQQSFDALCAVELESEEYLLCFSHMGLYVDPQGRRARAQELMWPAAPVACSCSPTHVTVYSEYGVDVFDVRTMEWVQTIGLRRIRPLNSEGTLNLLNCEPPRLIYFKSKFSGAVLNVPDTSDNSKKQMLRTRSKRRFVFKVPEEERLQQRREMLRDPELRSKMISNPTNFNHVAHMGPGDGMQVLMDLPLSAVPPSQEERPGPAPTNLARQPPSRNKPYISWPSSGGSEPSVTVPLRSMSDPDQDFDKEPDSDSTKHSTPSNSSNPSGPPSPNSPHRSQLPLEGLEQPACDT", "assay": "kinase panel", "format": "biochemical"}, "AKT3": {"target": "AKT3 (Homo sapiens, UniProt Q9Y243)", "assay": "kinase panel", "format": "biochemical"}, "P38-GAMMA": {"target": "P38-GAMMA (Homo sapiens, UniProt P53778)", "assay": "kinase panel", "format": "biochemical"}, "Progesterone Receptor": {"target": "Progesterone Receptor (Homo sapiens, UniProt P06401)", "assay": "Progesterone Receptor antagonist assay", "format": "cell-based"}, "SYK": {"target": "SYK (Homo sapiens, UniProt P43405)", "assay": "kinase panel", "format": "biochemical"}, "TAOK3": {"target": "TAOK3 (Homo sapiens, UniProt Q9H2K8)", "assay": "kinase panel", "format": "biochemical"}, "DYRK3": {"target": "DYRK3 (Homo sapiens, UniProt O43781)", "assay": "kinase panel", "format": "biochemical"}, "[1]": {"system": "exon19del/T790M EGFR Ba/F3 cells", "assay": "Ba/F3 cell proliferation", "format": "cell-based", "details": "EAI045 with cetuximab (10 μg/ml)", "summary_of_the_method": "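Ba/F3 cells, either parental or stably expressing mutant EGFR lines described earlier, were exposed to the test compound for 72 hours. Cell numbers were set empirically. Growth was read by MTS assay. Each point was run in six wells, and each experiment was repeated at least three times. Curves were fitted by non-linear regression to a sigmoidal dose response.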"}, "TSSK2": {"target": "TSSK2 (Homo sapiens, UniProt Q96PF2)", "assay": "kinase panel", "format": "biochemical"}, "LCK": {"target": "LCK (Homo sapiens, UniProt P06239)", "assay": "kinase panel", "format": "biochemical"}, "JNK2": {"target": "JNK2 (Homo sapiens, UniProt P45984)", "assay": "kinase panel", "format": "biochemical"}, "H3255 cells": {"system": "H3255 cells", "assay": "Proliferation assay", "format": "cell-based", "summary_of_the_method": "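Cells were maintained in 10% FBS/RPMI with penicillin/streptomycin and plated at 500 cells/well in 10% FBS RPMI. Serially diluted test compound was pin-transferred. Viability was read after 3 days by CellTiter-Glo luminescence and normalized to 0.1% DMSO-treated cells and empty wells. EC50 was obtained by non-linear regression curve fitting.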"}, "IKK-EPSILON": {"target": "IKK-EPSILON (Homo sapiens, UniProt Q14164)", "assay": "kinase panel", "format": "biochemical"}, "PRKD3": {"target": "PRKD3 (Homo sapiens, UniProt O94806)", "assay": "kinase panel", "format": "biochemical"}, "CDK1": {"target": "CDK1 (Homo sapiens, UniProt P06493)", "assay": "kinase panel", "format": "biochemical"}, "NEK1": {"target": "NEK1 (Homo sapiens, UniProt Q96PY6)", "assay": "kinase panel", "format": "biochemical"}, "MELK": {"target": "MELK (Homo sapiens, UniProt Q14680)", "assay": "kinase panel", "format": "biochemical"}, "RET": {"target": "RET (Homo sapiens, UniProt P07949)", "assay": "kinase panel", "format": "biochemical"}, "CAMK2A": {"target": "CAMK2A (Homo sapiens, UniProt Q9UQM7)", "assay": "kinase panel", "format": "biochemical"}, "HASPIN": {"target": "HASPIN (Homo sapiens, UniProt Q8TF76)", "assay": "kinase panel", "format": "biochemical"}, "CYP3A4": {"system": "CYP3A4", "assay": "CYP3A4 Induction Reporter Gene", "format": "cell-based", "details": "human, CYP3A4 induction reporter gene assay (cell line not given)"}, "PKN2": {"target": "PKN2 (Homo sapiens, UniProt Q16513)", "sequence (Q16513 whole entry)": "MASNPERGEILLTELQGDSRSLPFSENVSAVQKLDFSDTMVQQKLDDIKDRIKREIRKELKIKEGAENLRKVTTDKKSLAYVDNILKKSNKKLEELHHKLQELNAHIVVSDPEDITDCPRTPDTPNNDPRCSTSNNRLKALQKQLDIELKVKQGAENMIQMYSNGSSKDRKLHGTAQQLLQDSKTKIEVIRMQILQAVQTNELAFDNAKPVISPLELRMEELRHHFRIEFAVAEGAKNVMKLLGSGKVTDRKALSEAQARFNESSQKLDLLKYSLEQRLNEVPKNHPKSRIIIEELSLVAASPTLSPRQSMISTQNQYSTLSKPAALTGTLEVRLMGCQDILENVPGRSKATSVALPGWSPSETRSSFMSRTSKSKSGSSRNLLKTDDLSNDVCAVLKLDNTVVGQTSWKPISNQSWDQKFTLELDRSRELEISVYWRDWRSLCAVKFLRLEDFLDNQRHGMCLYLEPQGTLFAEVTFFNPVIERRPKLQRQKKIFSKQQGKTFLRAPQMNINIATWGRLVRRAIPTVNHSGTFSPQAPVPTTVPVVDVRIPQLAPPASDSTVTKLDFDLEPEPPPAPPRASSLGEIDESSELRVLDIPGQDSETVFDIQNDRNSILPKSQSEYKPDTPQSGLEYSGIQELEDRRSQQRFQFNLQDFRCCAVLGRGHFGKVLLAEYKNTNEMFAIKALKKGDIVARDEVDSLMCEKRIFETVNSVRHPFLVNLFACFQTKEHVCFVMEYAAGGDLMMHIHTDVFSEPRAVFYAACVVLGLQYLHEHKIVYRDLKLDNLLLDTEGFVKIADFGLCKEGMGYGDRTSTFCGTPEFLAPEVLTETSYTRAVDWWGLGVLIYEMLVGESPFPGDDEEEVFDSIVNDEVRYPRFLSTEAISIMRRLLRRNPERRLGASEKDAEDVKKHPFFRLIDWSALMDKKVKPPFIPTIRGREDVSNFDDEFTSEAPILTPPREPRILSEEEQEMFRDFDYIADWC", "assay": "kinase panel", "format": "biochemical"}, "[2]": {"system": "panel of 250 protein kinases", "assay": "Profiling against a panel of 250 protein kinases", "format": "biochemical", "details": "1 μM EAI045"}, "CAMK1D": {"target": "CAMK1D (Homo sapiens, UniProt Q8IU85)", "assay": "kinase panel", "format": "biochemical"}, "SRPK1": {"target": "SRPK1 (Homo sapiens, UniProt Q96SB4)", "assay": "kinase panel", "format": "biochemical"}, "[3]": {"target": "EGFR L858R/T790M in H1975 cells (Homo sapiens, UniProt P00533, L858R/T790M)", "assay": "EGFR phosphorylation by western blotting", "format": "cell-based", "details": "western blot, 3h"}, "Adenosine 2A receptor": {"target": "Adenosine 2A receptor (Homo sapiens, UniProt P29274)", "assay": "Adenosine 2A receptor binding assay"}, "ZAP70": {"target": "ZAP70 (Homo sapiens, UniProt P43403)", "sequence (P43403 whole entry)": "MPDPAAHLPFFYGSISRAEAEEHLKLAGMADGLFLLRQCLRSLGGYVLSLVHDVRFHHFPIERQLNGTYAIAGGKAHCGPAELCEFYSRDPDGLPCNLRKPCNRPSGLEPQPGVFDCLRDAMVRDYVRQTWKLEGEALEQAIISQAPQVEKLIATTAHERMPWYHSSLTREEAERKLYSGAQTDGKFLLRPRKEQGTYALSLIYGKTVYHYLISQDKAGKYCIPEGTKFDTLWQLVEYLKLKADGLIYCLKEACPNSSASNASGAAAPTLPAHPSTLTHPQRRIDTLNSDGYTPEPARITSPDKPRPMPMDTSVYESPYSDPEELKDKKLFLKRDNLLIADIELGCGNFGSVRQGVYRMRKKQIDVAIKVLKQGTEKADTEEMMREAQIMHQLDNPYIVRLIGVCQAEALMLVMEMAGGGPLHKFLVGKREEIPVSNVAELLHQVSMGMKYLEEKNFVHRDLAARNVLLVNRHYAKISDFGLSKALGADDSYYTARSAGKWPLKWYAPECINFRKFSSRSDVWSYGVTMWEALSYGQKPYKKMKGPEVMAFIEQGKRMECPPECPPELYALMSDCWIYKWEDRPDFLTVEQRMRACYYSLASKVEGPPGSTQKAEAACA", "assay": "kinase panel", "format": "biochemical"}, "Phosphodiesterase 3": {"target": "Phosphodiesterase 3 (Homo sapiens, UniProt Q14432)", "assay": "Phosphodiesterase 3 assay", "format": "biochemical"}, "RSK3": {"target": "RSK3 (Homo sapiens, UniProt Q15349)", "assay": "kinase panel", "format": "biochemical"}, "DYRK1B": {"target": "DYRK1B (Homo sapiens, UniProt Q9Y463)", "assay": "kinase panel", "format": "biochemical"}, "SLK": {"target": "SLK (Homo sapiens, UniProt Q9H2G2)", "sequence (Q9H2G2 whole entry)": "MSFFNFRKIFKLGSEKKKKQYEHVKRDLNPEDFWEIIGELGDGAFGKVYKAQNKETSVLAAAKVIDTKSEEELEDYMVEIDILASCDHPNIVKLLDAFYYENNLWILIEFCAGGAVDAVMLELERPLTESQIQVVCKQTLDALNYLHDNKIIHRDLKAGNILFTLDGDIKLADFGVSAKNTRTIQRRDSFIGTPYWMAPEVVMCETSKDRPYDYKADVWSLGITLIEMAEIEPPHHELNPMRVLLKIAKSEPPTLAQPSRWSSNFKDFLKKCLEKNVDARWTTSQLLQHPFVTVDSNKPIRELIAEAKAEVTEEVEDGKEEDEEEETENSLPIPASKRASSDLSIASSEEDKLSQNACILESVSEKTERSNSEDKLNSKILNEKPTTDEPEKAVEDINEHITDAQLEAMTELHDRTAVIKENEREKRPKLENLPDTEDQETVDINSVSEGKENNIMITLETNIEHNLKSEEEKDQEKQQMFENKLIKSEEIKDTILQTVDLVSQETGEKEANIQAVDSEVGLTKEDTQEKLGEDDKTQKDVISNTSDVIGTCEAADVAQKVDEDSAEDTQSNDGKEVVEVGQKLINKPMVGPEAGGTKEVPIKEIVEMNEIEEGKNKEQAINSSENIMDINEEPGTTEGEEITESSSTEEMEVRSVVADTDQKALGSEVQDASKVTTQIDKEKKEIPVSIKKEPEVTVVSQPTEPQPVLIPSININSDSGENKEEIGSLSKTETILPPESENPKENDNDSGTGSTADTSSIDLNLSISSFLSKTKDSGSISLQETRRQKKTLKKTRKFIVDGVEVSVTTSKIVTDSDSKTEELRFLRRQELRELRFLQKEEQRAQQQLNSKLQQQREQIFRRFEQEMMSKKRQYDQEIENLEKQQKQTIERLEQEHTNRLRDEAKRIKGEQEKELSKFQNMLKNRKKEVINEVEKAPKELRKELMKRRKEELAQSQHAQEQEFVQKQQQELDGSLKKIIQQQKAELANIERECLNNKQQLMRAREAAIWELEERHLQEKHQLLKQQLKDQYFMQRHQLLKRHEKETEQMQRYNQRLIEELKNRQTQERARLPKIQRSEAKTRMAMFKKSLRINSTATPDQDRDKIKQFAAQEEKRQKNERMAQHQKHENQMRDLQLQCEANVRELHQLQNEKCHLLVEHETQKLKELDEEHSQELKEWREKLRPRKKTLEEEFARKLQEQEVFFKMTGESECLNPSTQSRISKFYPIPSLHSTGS", "assay": "kinase panel", "format": "biochemical"}}}
{"smiles": "O=C(Nc1nccs1)C(c1cc(F)ccc1O)N1Cc2ccccc2C1=O", "note": "(centres unmarked) [EAI045, 2-(5-fluoro-2-hydroxyphenyl)-2-(1-oxo-2,3-dihydro-1H-isoindol-2-yl)-N-(1,3-thiazol-2-yl)acetamide]", "values": [{"measurement": "inhibition at 1 µM", "setting": "PDK1", "result": 0, "unit": "%"}, {"measurement": "IC50", "setting": "Dopamine Transporter", "result": "> 30", "unit": "µM"}, {"measurement": "inhibition at 1 µM", "setting": "GSK-3-BETA", "result": 0, "unit": "%"}, {"measurement": "inhibition at 1 µM", "setting": "CLK2", "result": 1, "unit": "%"}, {"measurement": "IC50", "setting": "Dopamine D2 receptor", "result": "> 30", "unit": "µM"}, {"measurement": "inhibition at 1 µM", "setting": "MARK3", "result": 0, "unit": "%"}, {"measurement": "inhibition at 1 µM", "setting": "CK1-GAMMA1", "result": 2, "unit": "%"}, {"measurement": "inhibition at 1 µM", "setting": "TSSK1", "result": 2, "unit": "%"}, {"measurement": "inhibition at 1 µM", "setting": "MRCK-BETA", "result": 0, "unit": "%"}, {"measurement": "inhibition at 1 µM", "setting": "AKT3", "result": 0, "unit": "%"}, {"measurement": "inhibition at 1 µM", "setting": "P38-GAMMA", "result": 2, "unit": "%"}, {"measurement": "IC50", "setting": "Progesterone Receptor", "result": "> 30", "unit": "µM"}, {"measurement": "inhibition at 1 µM", "setting": "SYK", "result": 0, "unit": "%"}, {"measurement": "inhibition at 1 µM", "setting": "TAOK3", "result": 0, "unit": "%"}, {"measurement": "inhibition at 1 µM", "setting": "DYRK3", "result": 2, "unit": "%"}, {"measurement": "proliferation", "setting": "[1]", "result": "not inhibited"}, {"measurement": "inhibition at 1 µM", "setting": "TSSK2", "result": 0, "unit": "%"}, {"measurement": "inhibition at 1 µM", "setting": "LCK", "result": 0, "unit": "%"}, {"measurement": "inhibition at 1 µM", "setting": "JNK2", "result": 0, "unit": "%"}, {"measurement": "anti-proliferative effect", "setting": "H3255 cells; H3255, concentrations as high as 10 μM", "result": "no anti-proliferative effect"}, {"measurement": "EC50", "setting": "H3255 cells; Homo sapiens, NCI-H3255, 72 h, read-out: EC50 Proliferation", "result": "> 10", "unit": "µM"}, {"measurement": "inhibition at 1 µM", "setting": "IKK-EPSILON", "result": 0, "unit": "%"}, {"measurement": "inhibition at 1 µM", "setting": "PRKD3", "result": 0, "unit": "%"}, {"measurement": "inhibition at 1 µM", "setting": "CDK1", "result": 2, "unit": "%"}, {"measurement": "inhibition at 1 µM", "setting": "NEK1", "result": 0, "unit": "%"}, {"measurement": "inhibition at 1 µM", "setting": "MELK", "result": 0, "unit": "%"}, {"measurement": "inhibition at 1 µM", "setting": "RET", "result": 0, "unit": "%"}, {"measurement": "inhibition at 1 µM", "setting": "CAMK2A", "result": 2, "unit": "%"}, {"measurement": "inhibition at 1 µM", "setting": "HASPIN", "result": 1, "unit": "%"}, {"measurement": "IC50", "setting": "CYP3A4", "result": "> 10", "unit": "µM"}, {"measurement": "inhibition at 1 µM", "setting": "PKN2", "result": 1, "unit": "%"}, {"measurement": "inhibition of other kinases in the panel", "setting": "[2]", "result": "≤ 20", "unit": "%"}, {"measurement": "inhibition at 1 µM", "setting": "CAMK1D", "result": 0, "unit": "%"}, {"measurement": "inhibition at 1 µM", "setting": "SRPK1", "result": 0, "unit": "%"}, {"measurement": "EGFR autophosphorylation", "setting": "[3]", "result": "potently decreased, but did not completely eliminate EGFR autophosphorylation"}, {"measurement": "IC50", "setting": "Adenosine 2A receptor", "result": "> 30", "unit": "µM"}, {"measurement": "inhibition at 1 µM", "setting": "ZAP70", "result": 1, "unit": "%"}, {"measurement": "IC50", "setting": "Phosphodiesterase 3", "result": "> 30", "unit": "µM"}, {"measurement": "inhibition at 1 µM", "setting": "RSK3", "result": 0, "unit": "%"}, {"measurement": "inhibition at 1 µM", "setting": "DYRK1B", "result": 2, "unit": "%"}, {"measurement": "inhibition at 1 µM", "setting": "SLK", "result": 0, "unit": "%"}]}
